Activity calls are given as the source filed them. The calls are words filed in the database; no cut-off is given here.
Tests used:
[1] = test system: Cholesterol 24-hydroxylase (Homo sapiens), Q9Y6A2 [UNDEFINED MUTATION]; experiment: Activation of recombinant human C-terminal 4His-tagged CYP46A1 delta(2 to 50) mutant expressed in Escherichia coli at 20 uM using cholesterol as substrate measured after 30 mins in presence of cytochrome P450 oxidoreductase by gas chromatography-mass spectrometry relative to control
Method in brief: (§1)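 Fixed 20 μM test compound (final, 2% methanol) with 0.5 μM purified Δ(2-50)CYP46A1 (wild type or mutant) and 1.0 μM rat P450 oxidoreductase. Buffer: 50 mM KPi pH 7.2, 100 mM NaCl, 40 μg/mL dilauroylphosphatidylcholine, 40 μM cholesterol, catalase, NADPH-regenerating system. Run 30 min at 37 °C. 24-Hydroxycholesterol measured by GC-MS against a deuterated internal standard. Fold activation over no-activator control; mean ± SD, three independent experiments.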

[2] = biological target: T1, Cholesterol 24-hydroxylase (Homo sapiens, UniProt Q9Y6A2); experiment: Inhibition of recombinant human C-terminal 4His-tagged CYP46A1 delta(2 to 50) mutant expressed in Escherichia coli at up to 100 uM using cholesterol as substrate measured after 30 mins in presence of cytochrome P450 oxidoreductase by gas chromatography-mass spectrometry; format: ADME; conditions: 0.5 h
Method in brief: (§2)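 Concentration-dependence curves with test compound at 0–100 μM (2% final methanol). Enzyme: 0.5 μM Δ(2-50)CYP46A1 plus 1.0 μM P450 oxidoreductase. Buffer: KPi pH 7.2, 100 mM NaCl, dilauroylphosphatidylcholine, 40 μM cholesterol, catalase, NADPH-regenerating system. Run 30 min at 37 °C. 24-Hydroxycholesterol quantified by GC-MS with a deuterated internal standard, expressed as nmol/nmol P450/min; mean ± SD, three experiments.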

[3] = test system: Cholesterol 24-hydroxylase (Homo sapiens), Q9Y6A2 [UNDEFINED MUTATION]; experiment: Activation of recombinant human C-terminal 4His-tagged CYP46A1 delta(2 to 50) mutant expressed in Escherichia coli at 20 uM using cholesterol as substrate measured after 30 mins in presence of cytochrome P450 oxidoreductase and L-Glu by gas chromatography-mass spectrometry relative to control
Method in brief: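 Co-incubation of 100 μM L-Glu with 20 μM test compound, 0.5 μM Δ(2-50)CYP46A1 and 1.0 μM P450 oxidoreductase. Buffer: 50 mM KPi pH 7.2, 100 mM NaCl, phospholipid, 40 μM cholesterol, NADPH-regenerating system. Run 30 min at 37 °C. 24-Hydroxycholesterol measured by GC-MS with a deuterated internal standard. Fold activation relative to control; mean ± SD of three experiments.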

[4] = organism: Homo sapiens; experiment: Activation of recombinant human C-terminal 4His-tagged CYP46A1 delta(2 to 50) R415A mutant expressed in Escherichia coli at 20 uM using cholesterol as substrate measured after 30 mins in presence of cytochrome P450 oxidoreductase by gas chromatography-mass spectrometry; method in brief: as §1
[5] = organism: Homo sapiens; experiment: Activation of recombinant human C-terminal 4His-tagged CYP46A1 delta(2 to 50) F405A mutant expressed in Escherichia coli at 20 uM using cholesterol as substrate measured after 30 mins in presence of cytochrome P450 oxidoreductase by gas chromatography-mass spectrometry; method in brief: as §1
[6] = organism: Homo sapiens; experiment: Activation of recombinant human C-terminal 4His-tagged CYP46A1 delta(2 to 50) K358A mutant expressed in Escherichia coli at 20 uM using cholesterol as substrate measured after 30 mins in presence of cytochrome P450 oxidoreductase by gas chromatography-mass spectrometry; method in brief: as §1
[7] = organism: Homo sapiens; experiment: Activation of recombinant human C-terminal 4His-tagged CYP46A1 delta(2 to 50) F416A mutant expressed in Escherichia coli at 20 uM using cholesterol as substrate measured after 30 mins in presence of cytochrome P450 oxidoreductase by gas chromatography-mass spectrometry; method in brief: as §1
[8] = organism: Homo sapiens; experiment: Activation of recombinant human C-terminal 4His-tagged CYP46A1 delta(2 to 50) Y427A mutant expressed in Escherichia coli at 20 uM using cholesterol as substrate measured after 30 mins in presence of cytochrome P450 oxidoreductase by gas chromatography-mass spectrometry; method in brief: as §1
[9] = organism: Homo sapiens; experiment: Activation of recombinant human C-terminal 4His-tagged CYP46A1 delta(2 to 50) K358R mutant expressed in Escherichia coli at 20 uM using cholesterol as substrate measured after 30 mins in presence of cytochrome P450 oxidoreductase by gas chromatography-mass spectrometry; method in brief: as §1
[10] = organism: Homo sapiens; experiment: Activation of recombinant human C-terminal 4His-tagged CYP46A1 delta(2 to 50) K358L mutant expressed in Escherichia coli at 20 uM using cholesterol as substrate measured after 30 mins in presence of cytochrome P450 oxidoreductase by gas chromatography-mass spectrometry; method in brief: as §1
[11] = organism: Homo sapiens; experiment: Activation of recombinant human C-terminal 4His-tagged CYP46A1 delta(2 to 50) Y427F mutant expressed in Escherichia coli at 20 uM using cholesterol as substrate measured after 30 mins in presence of cytochrome P450 oxidoreductase by gas chromatography-mass spectrometry; method in brief: as §1
[12] = biological target: T1, Cholesterol 24-hydroxylase; experiment: Inhibition of recombinant human C-terminal 4His-tagged CYP46A1 delta(2 to 50) mutant expressed in Escherichia coli at 60 to 100 uM using cholesterol as substrate measured after 30 mins in presence of cytochrome P450 oxidoreductase by gas chromatography-mass spectrometry; format: ADME; conditions: 0.5 h; method in brief: as §2
[13] = test system: Cholesterol 24-hydroxylase (Homo sapiens), Q9Y6A2 [UNDEFINED MUTATION]; experiment: Activation of recombinant human C-terminal 4His-tagged CYP46A1 delta(2 to 50) mutant expressed in Escherichia coli using cholesterol as substrate measured after 30 mins in presence of cytochrome P450 oxidoreductase by gas chromatography-mass spectrometry; method in brief: as §2
[14] = test system: Cholesterol 24-hydroxylase (Homo sapiens), Q9Y6A2 [UNDEFINED MUTATION]; experiment: Binding affinity to recombinant human C-terminal 4His-tagged CYP46A1 delta(2 to 50) mutant expressed in Escherichia coli at 15 to 30 uM in absence of substrate by UV-spectrophotometric method
Method in brief: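 Stopped-flow rapid-scanning spectrophotometry at 23 °C. Substrate-free CYP46A1 (4 μM, in 50 mM KPi pH 7.2 with 100 mM NaCl) was mixed with an equal volume of compound in the same buffer. Spectra were collected over 330–570 nm, and binding rates (kobserved) were fitted.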

[15] = test system: Cholesterol 24-hydroxylase (Homo sapiens), Q9Y6A2 [UNDEFINED MUTATION]; experiment: Binding affinity to recombinant human C-terminal 4His-tagged CYP46A1 delta(2 to 50) mutant expressed in Escherichia coli at 2 uM in presence of substrate by UV-spectrophotometric method
Method in brief: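 Stopped-flow rapid-scanning spectrophotometry at 23 °C in 50 mM KPi pH 7.2 with 100 mM NaCl. A premixed 4 μM CYP46A1·4 μM cholesterol complex was mixed with compound, and spectral changes were followed over 330–570 nm.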

[16] = biological target: T1, Cholesterol 24-hydroxylase; experiment: Binding affinity to recombinant human C-terminal 4His-tagged CYP46A1 delta(2 to 50) mutant expressed in Escherichia coli in absence of substrate at 24 degC by stopped-flow spectrophotometric method
[17] = test system: Cholesterol 24-hydroxylase (Homo sapiens), Q9Y6A2 [UNDEFINED MUTATION]; experiment: Binding affinity to substrate bound recombinant human C-terminal 4His-tagged CYP46A1 delta(2 to 50) mutant expressed in Escherichia coli assessed as Koff rate of cholesterol by stopped-flow spectrophotometric method
Method in brief: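 Release rate was measured by stopped-flow chase at 23 °C. A prebound complex (4 μM CYP46A1 plus 4 μM cholesterol, 50 mM KPi pH 7.2, 100 mM NaCl) was mixed with excess clotrimazole (40 μM). The rise in Δ(A437−A416) was followed, and 8–12 traces were averaged and fitted. Values are mean ± SD of three independent experiments.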

[18] = test system: Cholesterol 24-hydroxylase (Homo sapiens), Q9Y6A2 [UNDEFINED MUTATION]; experiment: Binding affinity to substrate free recombinant human C-terminal 4His-tagged CYP46A1 delta(2 to 50) mutant expressed in Escherichia coli assessed as Kon rate of cholesterol by stopped-flow spectrophotometric method

Sequence of Cholesterol 24-hydroxylase (Homo sapiens), Q9Y6A2 [UNDEFINED MUTATION] (Q9Y6A2 whole entry, looked up, stated change not applied): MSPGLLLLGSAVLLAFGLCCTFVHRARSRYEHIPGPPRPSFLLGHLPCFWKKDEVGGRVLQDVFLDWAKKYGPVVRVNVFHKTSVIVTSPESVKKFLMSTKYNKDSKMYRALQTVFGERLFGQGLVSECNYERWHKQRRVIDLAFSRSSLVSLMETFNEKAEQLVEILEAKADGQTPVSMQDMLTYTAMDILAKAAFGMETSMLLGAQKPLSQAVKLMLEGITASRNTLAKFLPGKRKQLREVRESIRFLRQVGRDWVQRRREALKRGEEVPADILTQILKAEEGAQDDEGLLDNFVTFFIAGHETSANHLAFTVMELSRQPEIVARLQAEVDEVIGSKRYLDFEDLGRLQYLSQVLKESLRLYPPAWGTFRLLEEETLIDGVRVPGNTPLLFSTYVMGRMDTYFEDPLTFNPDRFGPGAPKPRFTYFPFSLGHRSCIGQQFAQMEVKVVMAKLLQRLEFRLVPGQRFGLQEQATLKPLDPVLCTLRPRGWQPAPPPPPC
T1 sequence (Q9Y6A2 whole entry, looked up, stated change not applied): as above

| Structure (SMILES) | fold change (FC) [1] | inhibition (INH) [2] | fold change (FC) [3] | Activity [4] | Activity [5] | Activity [6] | Activity [7] | Activity [8] | Activity [9] | Activity [10] | Activity [11] | inhibition (INH) [12] | Activity [13] | Activity [3] | Activity [14] | Activity [15] | Kd [16] | K [17] | K [18] |
| --- | --- | --- | --- | --- | --- | --- | --- | --- | --- | --- | --- | --- | --- | --- | --- | --- | --- | --- | --- |
| O=C1Cc2ccc(Cl)cc2C(C#CC2CC2)(C(F)(F)F)O1 (racemic) | 1.9 | Not Active | 2.8 | Active | Active | Active | Active | Active | Active | Active | Active | – | – | – | – | – | – | – | – |
| O=C1Nc2ccc(Cl)cc2[C@@](C#CC2CC2)(C(F)(F)F)O1 [EFAVIRENZ] | – | – | – | Active | Active | inactive | inactive | inactive | inactive | inactive | – | Active | – | – | – | – | – | – | – |
| FC(F)(F)[C@@]1(C#CC2CC2)OCNc2ccc(Cl)cc21 | 2.5 | Not Active | – | inactive | inactive | Active | Active | Active | Active | Active | Active | – | Dose-dependent effect | inactive | – | – | – | – | – |
| O=C1Nc2c(O)cc(Cl)cc2C(C#CC2CC2)(C(F)(F)F)O1 (racemic) | – | – | – | – | – | – | – | – | – | – | – | Not Active | Dose-dependent effect | – | – | – | – | – | – |
| O=C1CC(C#CC2CC2)(C(F)(F)F)c2cc(Cl)ccc2N1 (racemic) | 3.9 | – | 4.6 | Active | Active | inactive | inactive | inactive | inactive | inactive | inactive | Not Active | Dose-dependent effect | – | – | – | – | – | – |
| CCCC#CC1(C(F)(F)F)OC(=O)Nc2ccc(Cl)cc21 (racemic) | 3.1 | – | 3.7 | Active | Active | inactive | inactive | inactive | inactive | inactive | inactive | Not Active | Dose-dependent effect | – | – | – | – | – | – |
| O=C1Nc2c(O)cc(Cl)cc2[C@@](C#CC2CC2)(C(F)(F)F)O1 | 6.2 | – | 7.4 | Active | Active | Active | Active | Active | Active | Active | Active | Not Active | Dose-dependent effect | – | – | – | – | – | – |
| CC1Nc2ccc(Cl)cc2C(C#CC2CC2)(C(F)(F)F)O1 (racemic) | 2.6 | – | – | inactive | inactive | Active | Active | Active | Active | Active | Active | Not Active | Dose-dependent effect | inactive | – | – | – | – | – |
| O=C1Nc2c(O)cc(Cl)cc2C(C#CC2(O)CC2)(C(F)(F)F)O1 (racemic) | 6.1 | – | 4.8 | inactive | inactive | Active | Active | Active | Active | Active | Active | – | – | – | inactive | inactive | 5 µM | 3.6 s⁻¹ | 0.7 ×10⁶ /M/s |
| O=C1Nc2cc(O)c(Cl)cc2C(C#CC2CC2)(C(F)(F)F)O1 (racemic) | 5.8 | – | 6.8 | Active | Active | Active | Active | Active | Active | Active | Active | Not Active | Dose-dependent effect | – | – | – | – | – | – |

Reference: ChEMBL document CHEMBL4613214, “In Vitro Activation of Cytochrome P450 46A1 (CYP46A1) by Efavirenz-Related Compounds” (J Med Chem, 2020)
